Reference: paper PMC4004375 (European journal of medicinal chemistry, 2013)

Legend:
[1] = biological target: intracellular HCV NS5B RdRp activity (Hepatitis C virus genotype 1b, UniProt P26663); experiment: BHK-NS5B-FRLuc reporter: intracellular NS5B RdRp activity; assay type: cell-based; details: 100 μM, 42 h, percent of DMSO controls
Summary of the method: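 BHK cells stably expressing NS5B and carrying a bicistronic (+)FLuc-(−)UTR-RLuc reporter were grown in DMEM with 10% FBS, antibiotic-antimycotic, nonessential amino acids, 1 mg/mL G418 and […] at 37 °C and 5% CO2. Cells were seeded at 1 × 10^4 cells/well and dosed 8 h later with 100 μM test compound. Cells were lysed 42 h after treatment and read by dual luciferase. Activity is the percent reduction in RLuc/FLuc versus DMSO controls.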

[2] = test system: Huh7.5 cells; experiment: Cell viability in parental Huh7.5 cells by MTS assay; assay type: cell-based; details: 100 μM, 42 h
Summary of the method: (§1)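 Cytotoxicity was run in parallel with the HCV replicon assays, using parental Huh7.5 cells at 37 °C and 5% CO2. Cells were seeded at 1 × 10^4 cells/well and exposed 8 h later to test compound at 100 μM or to matching DMSO for 42 h. Viability was read by the colorimetric MTS assay.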

[3] = test system: HCV RNA replication of genotype 1b (Huh7/Rep-Feo1b); experiment: HCV 1b replicon luciferase reporter assay; assay type: cell-based, Hepatitis C virus genotype 1b; details: Huh7/Rep-Feo1b cells, 100 μM, 42 h
[4] = test system: HCV RNA replication of genotype 2a (Huh7.5-FGR-JC1-Rluc2A); experiment: HCV 2a replicon luciferase reporter assay; assay type: cell-based, Hepatitis C virus genotype 2a; details: Huh7.5-FGR-JC1-Rluc2A cells, 100 μM, 42 h
[5] = test system: BHK-NS5B-FRLuc reporter cells; assay type: cell-based; details: 100 μM, 42 h, firefly luciferase versus DMSO controls
[6] = Cell viability in parental Huh7.5 cells by MTS assay; assay type: cell-based; details: human, parental Huh7.5 cells, Huh7.5 Cytotoxicity (%)
Summary of the method: as §1

intracellular HCV NS5B RdRp activity, sequence (P26663 2420-3010): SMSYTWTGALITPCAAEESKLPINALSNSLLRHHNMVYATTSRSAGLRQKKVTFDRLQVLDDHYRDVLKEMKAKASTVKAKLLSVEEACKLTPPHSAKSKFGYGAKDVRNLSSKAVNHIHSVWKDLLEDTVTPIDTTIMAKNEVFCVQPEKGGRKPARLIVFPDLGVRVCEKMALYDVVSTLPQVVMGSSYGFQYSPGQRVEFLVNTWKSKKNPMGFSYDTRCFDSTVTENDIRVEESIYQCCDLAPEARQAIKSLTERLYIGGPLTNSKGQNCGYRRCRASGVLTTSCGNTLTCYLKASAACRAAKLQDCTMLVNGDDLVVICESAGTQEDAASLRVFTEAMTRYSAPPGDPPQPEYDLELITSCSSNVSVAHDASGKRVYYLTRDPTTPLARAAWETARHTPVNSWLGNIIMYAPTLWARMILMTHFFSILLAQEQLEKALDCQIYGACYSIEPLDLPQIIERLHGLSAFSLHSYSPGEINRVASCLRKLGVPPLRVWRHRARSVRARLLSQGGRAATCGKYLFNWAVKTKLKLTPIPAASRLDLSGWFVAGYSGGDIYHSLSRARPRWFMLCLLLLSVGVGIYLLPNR

Compound	BHK-NS5B FR Luc Inhibition (%) [1]	Huh7.5 Cytotoxicity (%) [2]	1b Replicon reporter Inhibition (%) [3]	2a Replicon reporter Inhibition (%) [4]	BHK-NS5B FR Luc Cytotoxicity (%) [5]	cytotoxicity at 42 h, 100 µM [6]
2-[[5-(4-Fluorophenyl)-1,3,4-thiadiazol-2-yl]imino]-5-(2,6-dimethoxybenzylidene)-1,3-thiazolidin-4-one [Compound 17]	7.0 ± 1.8%	13.9 ± 1.6%	51.2 ± 6.3%	50.4 ± 5.2%	–	–
2-[[5-(4-Fluorophenyl)-1,3,4-thiadiazol-2-yl]imino]-5-(4-nitrobenzylidene)-1,3-thiazolidin-4-one [Compound 16]	no inhibition and n.i	63.0 ± 4.4%	87.7 ± 1.4%	93.2 ±1.7%	73.7 ± 8.6%	–
Nc1nnc(-c2ccc(F)cc2)s1 [Compound 3, 2-Amino-5-(4-fluorophenyl)-1,3,4-thiadiazole]	–	–	–	–	0.0%	–
Nc1nnc(-c2ccc(Cl)cc2)s1 [Compound 4, 2-Amino-5-(4-chlorophenyl)-1,3,4-thiadiazole]	did not inhibit and n.i.	–	–	–	–	–
O=C(CCl)Nc1nnc(-c2ccc(F)cc2)s1 [Compound 5, 2-Chloro-N-[5-(4-fluorophenyl)-1,3,4-thiadiazol-2-yl]acet-amide]	–	–	near complete inhibition	near complete inhibition	–	> 70%
O=C(CCl)Nc1nnc(-c2ccc(Cl)cc2)s1 [Compound 6, 2-Chloro-N-[5-(4-chlorophenyl)-1,3,4-thiadiazol-2-yl]acet-amide]	–	–	near complete inhibition	near complete inhibition	–	> 70%
O=C1CS/C(=N/c2nnc(-c3ccc(F)cc3)s2)N1 [Compound 7, 2-[[5-(4-Fluorophenyl)-1,3,4-thiadiazol-2-yl]imino]-1,3-thiazolidine-4-one]	–	–	–	–	0.0%	–
O=C1N/C(=N\c2nnc(-c3ccc(F)cc3)s2)S/C1=C\c1c(F)cccc1Cl [Compound 12, 2-[[5-(4-Fluorophenyl)-1,3,4-thiadiazol-2-yl]imino]-5-(2-chloro-6-fluoro-benzylidene)-1,3-thiazolidin-4-one]	–	–	near complete inhibition	near complete inhibition	–	> 70%
O=C1N/C(=N\c2nnc(-c3ccc(F)cc3)s2)S/C1=C\c1ccc(Cl)cc1Cl [Compound 14, 2-[[5-(4-Fluorophenyl)-1,3,4-thiadiazol-2-yl]imino]-5-(2,4-dichlorobenzylidene)-1,3-thiazolidin-4-one]	n.i	–	–	–	–	–
O=C1N/C(=N\c2nnc(-c3ccc(F)cc3)s2)S/C1=C\c1c(Cl)cccc1Cl [Compound 15, 2-[[5-(4-Fluorophenyl)-1,3,4-thiadiazol-2-yl]imino]-5-(2,6-dichlorobenzylidene)-1,3-thiazolidin-4-one]	–	–	near complete inhibition	near complete inhibition	–	> 70%
O=C1N/C(=N\c2nnc(-c3ccc(Cl)cc3)s2)S/C1=C\c1ccc(F)cc1 [Compound 20, 2-[[5-(4-Chlorophenyl)-1,3,4-thiadiazol-2-yl]imino]-5-(4-fluorobenzylidene)-1,3-thiazolidin-4-one]	no inhibition and n.i	–	–	–	–	–
O=C1N/C(=N\c2nnc(-c3ccc(Cl)cc3)s2)S/C1=C\c1c(F)cccc1Cl [Compound 21, 2-[[5-(4-Chlorophenyl)-1,3,4-thiadiazol-2-yl]imino]-5-(2-chloro-6-fluoro-benzylidene)-1,3-thiazolidin-4-one]	n.i.	–	n.i.	n.i.	–	0%
O=C1N/C(=N\c2nnc(-c3ccc(Cl)cc3)s2)S/C1=C\c1ccccc1Cl [Compound 22, 2-[[5-(4-Chlorophenyl)-1,3,4-thiadiazol-2-yl]imino]-5-(2-chlorobenzylidene)-1,3-thiazolidin-4-one]	n.i.	–	n.i.	n.i.	–	0%
O=C1N/C(=N\c2nnc(-c3ccc(Cl)cc3)s2)S/C1=C\c1ccc(Cl)cc1Cl [Compound 23, 2-[[5-(4-Chlorophenyl)-1,3,4-thiadiazol-2-yl]imino]-5-(2,4-dichlorobenzylidene)-1,3-thiazolidin-4-one]	n.i.	–	n.i.	n.i.	–	0%
O=C1N/C(=N\c2nnc(-c3ccc(Cl)cc3)s2)S/C1=C\c1c(Cl)cccc1Cl [Compound 24, 2-[[5-(4-Chlorophenyl)-1,3,4-thiadiazol-2-yl]imino]-5-(2,6-dichlorobenzylidene)-1,3-thiazolidin-4-one]	–	–	near complete inhibition	near complete inhibition	–	> 70%
COc1cccc(OC)c1/C=C1\S/C(=N/c2nnc(-c3ccc(Cl)cc3)s2)NC1=O [Compound 25, 2-[[5-(4-Chlorophenyl)-1,3,4-thiadiazol-2-yl]imino]-5-(2,6-dimethoxy-benzylidene)-1,3-thiazolidin-4-one]	–	–	near complete inhibition	near complete inhibition	–	> 70%
